For 96 molecules, cytotoxicity results are on record in ChEMBL document CHEMBL4513216, “Probing the Open Global Health Chemical Diversity Library for Multistage-Active Starting Points for Next-Generation Antimalarials” (ACS Infect Dis, 2020).

The data set in a line: Toxicity liver stage against HepG2, at 10uM. The class given is cell-based. Details: test concentration 10 uM, cell line HepG2-A16-CD81EGFP. As to conditions: human, HepG2-A16-CD81EGFP cells; read-out: INHIBITION
An outline of the steps:
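Uninfected HepG2-A16-CD81EGFP cells, 3 × 10^3 per well, 1536-well, plated on prespotted compound at 10 μM final, parasite-free screening media added to match infected plates; puromycin 10 μM positive, DMSO 0.5% negative; run in parallel with 48 h PbLuc assay at 37 °C, 5% CO2; viability by CellTiter-Glo luminescence, normalized to controls.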

Consider `CN(Cc1ccc(-n2cccn2)cc1)C(=O)CCC(F)(F)F`, for which the cytotoxicity at 10 µM was -3.67%.
The same measure for `Cn1c(C(=O)NS(C)(=O)=O)ccc1-c1ccccc1`: -6.85%; for `CC(C)N1CCC(CNC(=O)COc2ccc(F)cc2F)C1` (stereo unspecified): -2.17%; for `COc1cc(CN(C)C(=O)NCCC(=O)NC2CCCC2)ccc1SC`: -8.9%.
The result for `CN(C)C(=O)COC[C@H]1CC[C@@H]2[C@@H](CCN2Cc2ccco2)O1` reads -160%.
The same measure for `Cn1cc(CN2CCCC(c3nc(O)cc(-c4cccs4)n3)C2)cn1` (stereo unspecified): -5.89%; for `O=C(C1CCOC1)N1CCc2ncnc(-c3cccnc3)c2CC1` (stereo unspecified): -3.13%.
For `Cc1oncc1C(=O)N1CCC2(CC1)C(c1cnn(C)c1)CC(=O)N2C` (stereo unspecified), the cytotoxicity at 10 µM is -75.6%.
On to `Cc1nc2n(n1)CC(NCc1csc(-c3ccsc3)n1)CC2` (stereo unspecified), for which the cytotoxicity at 10 µM is -0.544%.
The result for `O=C(CCC1CCCO1)NCCc1ccccn1` (stereo unspecified) reads -43.2%.
The same measure for `CCC(Nc1nc(C(C)C)nc2c1cnn2C)c1ccncc1` (stereo unspecified): -48%; for `Cc1nc(C)n(CC2CCCN(Cc3nnc(C(C)(C)C)o3)C2)n1` (stereo unspecified): -11%; for `COc1ccccc1S(=O)(=O)Nc1ccc2c(C(=O)O)c[nH]c2c1`: -11.1%.
The result for `COc1cc(NC(=O)c2cc(Cl)ccc2F)c(C(=O)N(C)C)cc1OC` reads -2.61%; that for `OCc1csc(N2C[C@@H](CN3CCCCCC3)[C@@H](CO)C2)n1`, 2.65%.
Regarding `COCc1c(Br)cccc1NC(=O)N(C)CCO`, the cytotoxicity at 10 µM is -9.95%.
As to `O=C(Nc1ccccc1)N1C[C@@H]2C[C@H](C(=O)N3CCCC3)[C@H](C1)O2`, the cytotoxicity at 10 µM was -3.29%.
The same measure for `CC(NC(=O)CCCN(C)C)c1cn(-c2ccccc2)nn1` (stereo unspecified): -22.7%.
With `COc1cc(C#N)ccc1OCCN1CCC(n2ccnc2)CC1`, the cytotoxicity at 10 µM is 2.75%.
The result for `CC(=O)N1CCC(NC(=O)c2cc(S(N)(=O)=O)ccc2C)CC1` reads 11.7%; that for `COCCCN(C)S(=O)(=O)c1ccc(Cl)cc1C#N`, -38%.
The same measure for `CN1C(=O)C2(CCN(Cc3cccnc3)CC2)c2cccc(F)c21`: 6.77%; for `Cc1ccccc1-c1cc(C(=O)N2CCCC(n3ccnc3C)C2)[nH]n1` (stereo unspecified): 14.3%.
The same measure for `O=C(c1ncn2c1CNS(=O)(=O)c1ccccc1-2)N1CCOCC1`: 8.28%; for `COCCN1CCN(S(=O)(=O)c2ccccc2)Cc2cccnc21`: 4.77%.
Turning to `CC(=O)N1CCN(C[C@H]2CC[C@@H](Cc3ccc4c(c3)OCO4)O2)CC1`, the cytotoxicity at 10 µM is -7.9%.
Consider `CCOC(=O)CNC(=O)NCc1cccn1Cc1ccccc1C`, for which the cytotoxicity at 10 µM worked out at 4.9%.
The result for `CC(C)(C)c1nnc(CNc2c(F)cccc2-n2cccn2)o1` reads -8.25%; that for `CSCC(C)(O)CNC(=O)Nc1ccc(C)cc1Br` (stereo unspecified), -9.83%.
For the molecule `CC(C1CCN(Cc2cccc(OC(F)F)c2)CC1)N1CCOCC1` (stereo unspecified), the cytotoxicity at 10 µM is -9.2%.
In the case of `Cn1cc(C(=O)N2CC[C@@H]3[C@@H]2CCN3c2ccccn2)cn1`, the cytotoxicity at 10 µM is -0.0807%.
Take `CC(C)C1CN(c2ncccn2)CCC(=O)N1CC1CC1` (stereo unspecified): the cytotoxicity at 10 µM was 0.0666%.
The result for `Cn1cc(CN2CC[C@@H]3[C@@H](CCC(=O)N3CC3CCNCC3)C2)cn1` reads 1.73%.
`CC(C)CC(=O)N1CC[C@@H]2[C@H](CC1)N(Cc1cccnc1)CCS2(=O)=O`: the cytotoxicity at 10 µM is 0.238%.
The same measure for `CCO[C@@H]1CO[C@@]2(CCCN(C(=O)COc3ccccc3OC)C2)C1`: 3.51%; for `CCS(=O)(=O)N1CCC2(C1)C(=O)N(C)CCN2Cc1ccncc1` (stereo unspecified): -4.78%; for `O=C(NCc1cc2n(n1)CCCN(Cc1ccc(CO)o1)C2)C1CCC1`: 5.46%.
The result for `CCCc1nnc(NC2CCN(Cc3ccc(F)c(F)c3)CC2)o1` reads -1.48%.
For `Cn1cc(C[C@H]2[C@H](O)CCN2CC2CC2)cn1`, the cytotoxicity at 10 µM is -0.516%.
The same measure for `O=C(NCCc1cc(N2CCOCC2)nc(NC2CC2)n1)C1CC1`: -0.995%; for `Clc1ccccc1CN1CCc2nc(C3CCCNC3)ncc2C1` (stereo unspecified): -19.7%; for `O=C(c1ccc2[nH]ccc2c1)N1Cc2nc(CN3CCCC3)oc2C1`: 6.98%.
The result for `Cc1ccc2c(c1)C(NC(=O)C1CCN(S(C)(=O)=O)CC1)CC(C)(C)O2` (stereo unspecified) reads 2.22%; that for `CC(C)(O)CN1CCN(C(=O)COCC2CC2)CC1`, -9.17%.
The same measure for `COc1ccccc1CNC(=O)N1CCCC(c2nncn2C)C1` (stereo unspecified): -6.51%; for `O=C1CCC2(CCCN(c3ncnc4[nH]cnc34)C2)CN1CCCO` (stereo unspecified): -2.09%.
As for `COCCCC1(CO)CCCN(CCc2ccccn2)C1` (stereo unspecified), the cytotoxicity at 10 µM was 7.42%.
`CC(=O)Nc1nc(C(=O)NCCOc2ccc(C)cc2)cs1`: the cytotoxicity at 10 µM was determined as 5.35%.
The same measure for `CCc1noc(C2CCCCN2C(=O)c2ccc3c(c2)OCO3)n1` (stereo unspecified): 1.75%; for `COc1c(CNCCC(=O)Nc2cccc(C)n2)c(C(C)C)nn1C`: -1.17%; for `Cc1nc(C)c(CC(=O)N2CCN(CC(C)C)CC2)c(=O)[nH]1`: -12.3%.
The same measure for `CCc1cnc(C)nc1N(C)CCCc1cnn(C)c1`: -10%; for `COCCN1Cc2ccnn2CC(COCc2cccnc2)C1` (stereo unspecified): -131%; for `COC(=O)Cn1ccc(NS(=O)(=O)c2ccc3c(c2)CCC3)n1`: 10.6%.
For `Cc1ccc(CC(=O)N2CCC(c3nnc4n3CCC4)CC2)cc1`, the cytotoxicity at 10 µM amounted to 4.78%.
For the molecule `COCCC(=O)N(CCC#N)c1ccc(C)c(C)c1`, the cytotoxicity at 10 µM amounted to 3.43%.
With `CN1CCN(c2ccc(NC(=O)c3ccoc3)c(C(F)(F)F)c2)CC1`, the cytotoxicity at 10 µM was -4.1%.
The same measure for `CN(C(=O)Cc1c[nH]c2ccccc12)C1CCN(c2ccccn2)CC1`: 9.36%.
The same measure for `CCC(C)(CC(=O)O)NC(=O)Cc1ccccc1Br` (stereo unspecified): 1.29%; for `Cc1noc([C@H]2C[C@H]3OCC[C@H]3N(Cc3ccc4c(c3)OCO4)C2)n1`: 2.67%.
Consider `CN1C(=O)CCC12CCN(S(=O)(=O)c1ccccc1)CC2`, for which the cytotoxicity at 10 µM is -9.75%.
The same measure for `N#Cc1c(SCCN2CCOCC2)sc2c(O)cc(O)nc12`: -7.5%; for `Cc1cc(F)c(S(=O)(=O)NCc2ccnc(N(C)C)n2)cc1F`: -156%.
For `Cc1nc(N)nc(C)c1CC(=O)N1CCC2(CC1)OCCCC2O` (stereo unspecified), the cytotoxicity at 10 µM is -1.8%.
Turning to `Cc1ccc(O)c(CN2CCn3nc(C(=O)N4CCCC4)cc3C2)n1`, the cytotoxicity at 10 µM is 1.5%.
The result for `CCc1cc(CNC(=O)C2CCC(=O)N(Cc3ccccc3F)C2)on1` (stereo unspecified) reads 1.48%; that for `Cc1cc(NC(=O)CN2CCc3nn(C)c(=O)cc3C2)no1`, -5.04%.
For `COc1ccc2c(c1)CCCN(C(=O)NCC1CCCO1)C2` (stereo unspecified), the cytotoxicity at 10 µM was 1.06%.
The same measure for `Cc1cnc(NS(=O)(=O)c2cccc(C#N)c2)s1`: 15%; for `Cc1cn2c(n1)CCC(NC(=O)c1cnc(C)nc1C(C)C)C2` (stereo unspecified): -0.144%.
On to `CC(C)c1nc(C2CCCN(C(=O)Cn3ccccc3=O)C2)no1` (stereo unspecified), for which the cytotoxicity at 10 µM is -16.3%.
The result for `COc1c(C)cnc(CN(C)C2CCN(C3CCOCC3)CC2)c1C` reads -17.7%; that for `Fc1ccc2c(C3=CCN(Cc4nnc(C5CCC5)o4)CC3)c[nH]c2c1`, -0.302%; that for `Cn1ccnc1CCNS(=O)(=O)c1cccc(Br)c1`, 4.95%.
The result for `CCN(C(=O)CCCOc1ccccc1F)c1ccncc1` reads -5.69%; that for `O=C(c1cc(Cl)ccc1OC1CCN(C2CCCC2)CC1)N1CCCO1`, -2.54%.
The same measure for `CCc1n[nH]c(C2CN(C(=O)c3ccc4c(c3)CCCC4)CCO2)n1` (stereo unspecified): -16.1%; for `COC(=O)CCCN(C)C(=O)c1cc(F)cc2[nH]cnc12`: -2.23%; for `CCC(C)(CCO)NC(=O)c1ccon1` (stereo unspecified): 4.13%.
For `c1cc(CN2CCc3nc(N4CCOCC4)nc(NC4CC4)c3C2)co1`, the cytotoxicity at 10 µM was 12%.
The same measure for `CC(NCc1cccnc1)c1ccc(OCC(=O)NC2CC2)cc1` (stereo unspecified): 2.36%; for `CN(Cc1ccsc1)C(=O)CN1CCOC(Cn2cccn2)C1` (stereo unspecified): -14.7%; for `Cc1nc(C)c(CNC(=O)NC(c2nnc3n2CCC3)C(C)C)s1` (stereo unspecified): -1.79%.
The same measure for `Cc1cc(NCCO)nc(N2CCN(C)CC2)c1C#N`: -17.4%.
The same measure for `COc1cccc2c1N(CC(=O)Nc1ccc(Br)cn1)CCC2`: 36.5%.
Consider `Cc1cc(C)c(CNc2ncnc3c2cnn3C)c(=O)[nH]1`, for which the cytotoxicity at 10 µM stood at 8.63%.
The same measure for `CCc1nccn1CC(=O)Nc1cccc(C(=O)N(C)C)c1`: -6.77%; for `Cc1noc(C)c1CN1CC2(CCCCN2c2cncnc2)CC1=O` (stereo unspecified): 4.13%.
In the case of `FC(F)(F)Cn1nnnc1SCCN1CCCCC1`, the cytotoxicity at 10 µM is -61.4%.
The result for `O=C(O)c1ccccc1-c1ccc(CN2CC(O)C2)cc1` reads -0.363%; that for `Cc1cc2c(cc1C(=O)N1CC[C@H](CO)[C@@H](O)C1)OCCO2`, -10.8%.
The result for `Cc1ncsc1C(=O)OCCN1CCCc2ccccc21` reads 2.42%; that for `CC(Oc1cccc(F)c1)C(=O)N(CC(N)=O)C1CCCC1` (stereo unspecified), -1.21%; that for `Cc1ccnn1CCC(=O)N1CCN(C2CCc3ccccc3C2)CC1` (stereo unspecified), -118%.
The same measure for `Cc1ncc(CNC2CC(=O)N(CCc3ccc(F)cc3)C2)n1C` (stereo unspecified): -0.309%.
Take `CN(CC1CCC1)C(=O)Nc1cccnc1-n1cncn1`: the cytotoxicity at 10 µM came out at 2.86%.
